A short description of data set [1]: Incorporation of infused FAA into brain lipids of unanesthetized mice. Format: in vivo, C57BL/6J male mice.
Data set [2] can be described thus: Plasma kinetics of FAA during 5-min intravenous infusion in unanesthetized mice. It counts as in vivo, C57BL/6J male mice. As to conditions: for plasma area under the curve: 5-min intravenous infusion, mice. The gist of the method:
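Male C57BL/6J mice, 2–3 mo, unanesthetized after 3 h recovery at 37°C. Test compound (0.3 or 1.6 nmol per mouse) in HEPES–fatty acid-free BSA (50 mg/mL, pH 7.4) was infused intravenously at variable rate for 5 min. Arterial plasma was sampled at 0–4.9 min, Folch-extracted, pentafluorobenzyl-derivatized, and analysed by NCI GC/MS against a 17:0 internal standard. AUC was derived by trapezoidal integration; n = 2–3.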

Data on one compound can be found in publication PMC3509950 (Journal of nuclear medicine : official publication, Society …, 2012).

The structures appear in SMILES notation. Bounds are passed on as bounds.

Consider `O=C(O)CCC/C=C\C/C=C\C/C=C\C/C=C\CCCCCF` [FAA, 20-Fluoroarachidonic Acid], for which the “FAA concentration within brain phospholipids (rank order)” value in data set [1] (both doses, end of 5-min infusion, Fig. 2A) was “highest in PtdIns and ChoGlp, followed by EtnGlp and PtdSer”. For the same compound, the “incorporation coefficient k*, high versus low infusion dose” value in data set [1] (brain lipids, 0.3 vs 1.6 nmol, Fig. 3) is given as “lower for the high-infusion dose than for the low-infusion dose”. Also, in data set [1] (end of 5-min infusion, mouse brain), the “FAA detected in brain UFA, triglyceride and cholesteryl ester fractions” value is < 0.01 nmol/g. In addition, the “FAA concentration in plasma over time” value in data set [2] (0.3 or 1.6 nmol infused intravenously over 5 min, Fig. 1) is recorded as “increased over time in a dose-dependent manner”. The “plasma area under the curve” value turned out to be 0.236 ± 0.0189 µM·h in data set [2] (high dose (1.6 nmol)) and 0.0297 ± 0.0217 µM·h in data set [2] (low dose (0.3 nmol)).
